Series [1] concerns the target T1, AB sulfation in HLC (SULT2A1) (Homo sapiens, UniProt Q06520).
T1 sequence (Q06520 1-285): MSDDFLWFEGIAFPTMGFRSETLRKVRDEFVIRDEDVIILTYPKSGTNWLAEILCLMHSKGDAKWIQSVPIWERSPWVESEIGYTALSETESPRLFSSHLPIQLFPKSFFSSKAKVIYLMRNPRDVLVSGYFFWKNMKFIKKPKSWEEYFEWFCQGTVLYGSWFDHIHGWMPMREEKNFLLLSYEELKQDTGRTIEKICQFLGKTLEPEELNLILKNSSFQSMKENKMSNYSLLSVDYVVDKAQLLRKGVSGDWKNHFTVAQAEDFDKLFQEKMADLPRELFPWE
The series is described as follows: Chemical inhibition of AB sulfation in HLC. To be noted: for inhibition of AB sulfation / residual activity of AB sulfation: HLC, Fig. 2A. Format: biochemical.

In series [2] the target is T2, SULT2A1 (Homo sapiens, UniProt Q06520).
T2 sequence (Q06520 1-285): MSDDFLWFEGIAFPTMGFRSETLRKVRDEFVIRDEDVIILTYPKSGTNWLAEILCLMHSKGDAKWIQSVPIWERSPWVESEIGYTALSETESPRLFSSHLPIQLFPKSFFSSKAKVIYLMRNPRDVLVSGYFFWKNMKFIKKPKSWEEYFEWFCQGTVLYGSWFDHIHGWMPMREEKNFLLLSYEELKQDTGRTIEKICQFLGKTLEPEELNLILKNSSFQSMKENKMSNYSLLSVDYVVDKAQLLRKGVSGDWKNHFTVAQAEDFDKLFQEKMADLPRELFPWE
The series is described as follows: Sulfation of AB, DHEA and bufadienolides by recombinant human SULT2A1. Format: in vitro ADME.

For the next series, the target named is T3, SULT1E1 (Homo sapiens, UniProt P49888).
T3 sequence (P49888 1-294): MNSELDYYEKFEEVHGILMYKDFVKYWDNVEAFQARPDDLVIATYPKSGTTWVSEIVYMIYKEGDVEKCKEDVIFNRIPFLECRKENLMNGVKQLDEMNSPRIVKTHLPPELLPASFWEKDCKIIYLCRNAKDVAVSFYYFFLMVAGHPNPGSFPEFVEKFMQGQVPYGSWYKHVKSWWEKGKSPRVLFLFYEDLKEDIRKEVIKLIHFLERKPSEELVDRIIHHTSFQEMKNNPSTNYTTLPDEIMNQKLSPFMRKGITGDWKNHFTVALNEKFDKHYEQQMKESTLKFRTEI
The series is described as follows: DHEA sulfation kinetics by recombinant SULT1E1. The class given is in vitro ADME.

Series [3] has as its target T4, AB sulfation in cytosol of human kidney, small intestine and brain (Homo sapiens, UniProt Q06520).
T4 sequence (Q06520 1-285): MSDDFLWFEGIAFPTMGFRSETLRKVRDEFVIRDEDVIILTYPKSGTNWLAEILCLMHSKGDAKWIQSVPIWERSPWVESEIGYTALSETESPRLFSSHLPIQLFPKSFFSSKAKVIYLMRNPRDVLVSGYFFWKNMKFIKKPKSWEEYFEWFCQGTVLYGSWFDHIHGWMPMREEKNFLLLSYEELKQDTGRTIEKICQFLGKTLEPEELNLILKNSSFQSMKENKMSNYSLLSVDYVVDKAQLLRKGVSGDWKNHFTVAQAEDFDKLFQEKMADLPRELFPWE
The series is described as follows: Inhibition of AB sulfation in cytosol of human kidney, small intestine and brain. The class given is biochemical. To be noted: Fig. S5.

In a further series the test system is SULT2A1 (sulfation). The series is described as follows: Sulfation kinetics and rate in pooled human liver cytosols. Format: in vitro ADME. Conditions: human, pooled human liver cytosols (HLC), pH 7.4, Km, sulfation by HLC. The procedure, abridged:
(§1)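 Substrate-concentration series with pooled mixed-gender human liver cytosol or recombinant human SULTs. Buffer is 50 mmol/L potassium phosphate, pH 7.4, with DTT 8 mmol/L, MgCl2 5 mmol/L and PAPS 4 mmol/L, at 37 °C and within linear formation conditions. Sulfate is quantified by LC–MS/MS. Eadie–Hofstee plots choose the Michaelis–Menten or substrate-inhibition fit. Km, Vmax (and Ksi) come from nonlinear regression. Duplicates in three independent experiments.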

The subject of series [4] is pooled human liver cytosols (HLC). The description is as above. The class given is in vitro ADME. In short, it runs like this: as §1
Assay in series [5]: as above
Format: in vitro ADME. Conditions: human, pooled human liver cytosols (HLC), pH 7.4. In short, it runs like this:
as §1

Series [6] concerns the target T2, SULT2A1. Put plainly: Inhibition of AB sulfation in rhSULT2A1. The class given is biochemical.
Substrate in series [7]: C[C@]12CC[C@H](O)CC1=CC[C@@H]1[C@@H]2CC[C@]2(C)C(=O)CC[C@@H]12
Put plainly: Sulfation of AB, DHEA and bufadienolides by recombinant human SULT2A1. Format: in vitro ADME. To be noted: other: sulfation by SULT2A1; pH 7.4; 37.0 °C.

Substrate in series [8]: C[C@]12CC[C@H](O)CC1=CC[C@@H]1[C@@H]2CC[C@]2(C)C(=O)CC[C@@H]12
The series is described as follows: DHEA sulfation kinetics by recombinant SULT1E1. Format: in vitro ADME, human. To be noted: other: sulfation by SULT1E1; pH 7.4; 37.0 °C.

Turning to `O=[N+]([O-])c1cc(Cl)c(O)c(Cl)c1` [DCNP, 2,6-dichloro-p-nitrophenol], in series [1], the “inhibition of AB sulfation” value was “less than 20%”.
`C[C@]12CC[C@H](O)CC1=CC[C@@H]1[C@@H]2CC[C@]2(C)C(=O)CC[C@@H]12` [DHEA, dehydroepiandrosterone]: the microsomal CLint at SULT2A1 [2] (human, recombinant human SULT2A1 (rhSULT2A1), pH 7.4) stood at 2940 µL/min/mg; at SULT1E1 (human, recombinant human SULT1E1 (rhSULT1E1), pH 7.4) it was 4260 µL/min/mg; in [5] it was 48.2 µL/min/mg. For the same molecule, the “kinetic model of sulfation” value on SULT2A1 [2] (rhSULT2A1, Eadie–Hofstee plot) is reported as “substrate inhibition kinetic model”; on SULT1E1 (rhSULT1E1), “substrate inhibition kinetic model”; in series [4] (HLC, Eadie–Hofstee plot) it was “substrate inhibition kinetic model”. The Ksi on SULT2A1 [2] (sulfation by SULT2A1) worked out at 2.2 ± 0.9 µmol/L; at SULT1E1 (sulfation by SULT1E1), 2.9 ± 1.2 µmol/L; in series [4] (sulfation by HLC), 17.2 ± 2.9 µmol/L. In addition, the IC50 in [1] worked out at 1880 nM; on SULT2A1 [6] it was 1640 nM. Further, the “residual activity of AB sulfation” value in [1] is listed as “less than 10%”. Also, the “CLint of SULT1E1-mediated sulfation, fold higher than for SULT2A1” value at SULT1E1 (SULT1E1 vs SULT2A1) amounted to 1.5 fold. The “Km of SULT1E1-mediated sulfation, fold lower than for SULT2A1” value at SULT1E1 (SULT1E1 vs SULT2A1) is 7.2 fold. Besides, the “inhibitory effect toward AB sulfation in different organs” value in series [3] is listed as “strong inhibitory effect”. Also, the Km in the series on SULT2A1 (sulfation) was 1.08 ± 0.17 µM. In series [4] (sulfation by HLC), the Vm is reported as 0.052 ± 0.004 nmol/min/mg.
Turning to `CC1(C)[C@@H](O)CC[C@]2(C)[C@H]3C(=O)C=C4[C@@H]5C[C@@](C)(C(=O)O)CC[C@]5(C)CC[C@@]4(C)[C@]3(C)CC[C@@H]12` [GA, glycyrrhetinic acid], the “residual activity of AB sulfation” value in series [1] is recorded as “less than 10%”. Moreover, the “inhibitory effect toward AB sulfation in different organs” value in [3] is given as “strong inhibitory effect”.
In the case of `Cc1cccc(Nc2ccccc2C(=O)O)c1C` [MFC, mefenamic acid], in series [1], the “inhibition of AB sulfation” value is “less than 20%”.
Regarding `C[C@]12CC[C@H](O)C[C@H]1CC[C@@H]1[C@@H]2CC[C@]2(C)[C@@H](c3ccc(=O)oc3)C[C@H]3O[C@]132` [RB, resibufogenin], the “sulfation rates by SULT2A1 compared with other bufadienolides” value at SULT2A1 [2] (1, 10 and 100 µmol/L, 0.1 mg/mL protein, 60 min, Fig. S1B) is listed as “higher than those of other bufadienolides”. Further, at SULT2A1 [2] (up to 100 µmol/L, SULT2A1), the “trend of sulfation rate with increasing substrate concentration” value is given as “decreasing trend”.
In the case of `C[C@]12CC[C@@H]3c4ccc(O)cc4CC[C@H]3[C@@H]1CCC2=O` [estrone], in [1], the “inhibition of AB sulfation” value is given as “less than 20%”.
For `CC(C)Cc1ccc(C(C)C(=O)O)cc1` (centres unmarked) [ibuprofen], in series [1], the “inhibition of AB sulfation” value is “less than 20%”.
Regarding `CS(=O)(=O)Nc1ccc([N+](=O)[O-])cc1Oc1ccccc1` [nimesulide], in series [1], the “inhibition of AB sulfation” value was “less than 20%”.

B1: rhSULT2A1 (Homo sapiens) (protein)
chain: MSDDFLWFEGIAFPTMGFRSETLRKVRDEFVIRDEDVIILTYPKSGTNWLAEILCLMHSKGDAKWIQSVPIWERSPWVESEIGYTALSETESPRLFSSHLPIQLFPKSFFSSKAKVIYLMRNPRDVLVSGYFFWKNMKFIKKPKSWEEYFEWFCQGTVLYGSWFDHIHGWMPMREEKNFLLLSYEELKQDTGRTIEKICQFLGKTLEPEELNLILKNSSFQSMKENKMSNYSLLSVDYVVDKAQLLRKGVSGDWKNHFTVAQAEDFDKLFQEKMADLPRELFPWE
Take B1: in series [7], the Km was 2.48 ± 1.15 µM, the maximum rate (Vmax) came out at 0.0073 µmol/min/mg and the Vmax/Km was 2940 µL/min/mg.

B2: rhSULT1E1 (Homo sapiens) (protein)
chain: MNSELDYYEKFEEVHGILMYKDFVKYWDNVEAFQARPDDLVIATYPKSGTTWVSEIVYMIYKEGDVEKCKEDVIFNRIPFLECRKENLMNGVKQLDEMNSPRIVKTHLPPELLPASFWEKDCKIIYLCRNAKDVAVSFYYFFLMVAGHPNPGSFPEFVEKFMQGQVPYGSWYKHVKSWWEKGKSPRVLFLFYEDLKEDIRKEVIKLIHFLERKPSEELVDRIIHHTSFQEMKNNPSTNYTTLPDEIMNQKLSPFMRKGITGDWKNHFTVALNEKFDKHYEQQMKESTLKFRTEI
As for B2, in series [8], the Km was 0.34 ± 0.13 µM, the Vmax was 0.00145 µmol/min/mg and the Vmax/Km came out at 4260 µL/min/mg.

Source of the values: article PMC6146385 (Acta Pharmaceutica Sinica. B, 2018).
